The results in this text go back to ChEMBL document CHEMBL1123218, “Synthesis and inhibitory activity on carbonic anhydrase of some new sulpiride analogues studied by means of a new method” (J Med Chem, 1986).

Common to all, as to assay type: protein assay
For experiment [1], the target named is T1, Carbonic anhydrase (Bos taurus) (UniProt P00921+Q95323+P18915+Q3SZX4). As to the kind of experiment: Evaluated for the inhibition of carbonic anhydrase enzyme at 0.2 g/L concentration. The procedure, abridged:
(§1)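 Potentiometric CO2-evolution assay tracked with a pCO2 electrode, 25 ± 0.1 °C, constant stirring, pH 7.0 (0.1 M phosphate buffer), 60 min. NaHCO3 aliquots (0.1 and 5.0 mL) were added to 30 mL buffer at min 2 and 14. CA solution (1.0 mL) was added just before the second bicarbonate addition. Inhibitor was present in the buffer from the assay start.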

Experiment [2] deals with T1, Carbonic anhydrase (Bos taurus). As to the kind of experiment: Compound was evaluated for the inhibition of carbonic anhydrase enzyme at 0.5 g/L concentration; a=No inhibition detected. The procedure, abridged: as §1
Experiment [3] shares this target. As to the kind of experiment: Compound was evaluated for the inhibition of carbonic anhydrase enzyme at 1.0 g/L concentration; a=No inhibition detected. The method, boiled down: as §1
The target is the same in experiment [4]. The experiment can be described thus: Compound was evaluated for the inhibition of carbonic anhydrase enzyme at 2.0 g/L concentration; a=No inhibition detected. The procedure, abridged: as §1
The target is the same in experiment [5]. As to the kind of experiment: Compound was evaluated for the inhibition of carbonic anhydrase enzyme at 1.5 g/L concentration; a=No inhibition detected. The procedure, abridged: as §1
Experiment [6] shares this target. The experiment can be described thus: Compound was evaluated for the inhibition of carbonic anhydrase enzyme at 0.2 g/L concentration; a=No inhibition detected. The procedure, abridged:
as §1

The structures appear in SMILES notation. Active and inactive are the calls of the source. The rule behind the calls is not given here.

In turn, `NS(=O)(=O)c1nc(C(=O)N2CCN(Cc3ccccc3)CC2)c[nH]1` returned an inhibition in experiment [1] of 68.9%.

Turning to `COc1ccc(CN2CCN(C(=O)c3cc(S(N)(=O)=O)ccc3OC)CC2)cc1`, the inhibition in experiment [1] came to 63.6%.

In experiment [1], `CCN1CCCC1CN(C)C(=O)c1cc(S(N)(=O)=O)ccc1OC` (stereo not given) gave an inhibition of 39.4%.

For `COc1ccc(S(N)(=O)=O)cc1C(=O)N1CCN2CCCC2C1` (stereo not given), the inhibition in experiment [1] turned out to be 46.2%.

In turn, `COc1ccc(S(N)(=O)=O)cc1C(=O)NCCN1CCCCC1` returned an inhibition in experiment [1] of 39.4%.

The molecule `COc1ccc(S(N)(=O)=O)cc1C(=O)N1CCN(Cc2ccccc2)CC1` registered an inhibition in experiment [1] of 58.3%.

Take `CCN1CCCC1CNC(=O)c1cc(S(=O)(=O)CC)ccc1OC` (stereo not given): the inhibition entry in experiment [2], in experiment [3], in experiment [4], in experiment [5] and in experiment [6] was “inactive” in each case.

`CCC(C)CN1CCN(C(=O)c2cc(S(N)(=O)=O)ccc2OC)CC1` (stereo not given): the inhibition in experiment [1] amounted to 46.2%.

For `COc1ccc(S(N)(=O)=O)cc1C(=O)N1CCN(CC(=O)N2CCCC2)CC1`, in experiment [1], the inhibition worked out at 45.5%.

The molecule `COc1ccc(S(N)(=O)=O)cc1C(=O)N1CCN(CC(C)C)CC1` gave an inhibition in experiment [1] of 36.4%.

In turn, `COc1ccc(S(N)(=O)=O)cc1C(=O)N1CCN(CC(=O)NC(C)C)CC1` returned an inhibition in experiment [1] of 54.6%.

`COc1cccc(CN2CCN(C(=O)c3cc(S(N)(=O)=O)ccc3OC)CC2)c1`: the inhibition in experiment [1] was 66.7%.

`COc1ccc(S(N)(=O)=O)cc1C(=O)N1CCN(Cc2ccc(S(N)(=O)=O)cc2)CC1` had an inhibition in experiment [1] of 70.5%.

Consider `COc1ccc(S(N)(=O)=O)cc1C(=O)N1CCNCC1`, for which the inhibition in experiment [1] was determined as 30.3%.

As for `CC[C@H](C)COc1ccc(S(N)(=O)=O)cc1C(=O)NC[C@H]1CCCN1CC`, the inhibition in experiment [1] is 41.7%.

For `COc1ccc(S(N)(=O)=O)cc1CN1CCN(Cc2ccccc2)CC1`, the inhibition in experiment [1] stood at 37.9%.

For `CCN1CCC[C@H]1CNC(=O)c1c(OC)c(Br)cc(Br)c1OC`, the inhibition result in experiment [2], in experiment [3], in experiment [4], in experiment [5] and in experiment [6] was “No inhibition” throughout.

In experiment [1], `COc1ccc(S(N)(=O)=O)cc1C(=O)N1CCN(Cc2cc(OC)c(OC)c(OC)c2)CC1` registered an inhibition of 61.4%.

In experiment [1], `COc1ccc(S(N)(=O)=O)cc1C(=O)N1CCN(CC2CCCCC2)CC1` displayed an inhibition of 51.5%.

Regarding `C=CCN1CCN(C(=O)c2cc(S(N)(=O)=O)ccc2OC)CC1`, in experiment [1], the inhibition turned out to be 36.4%.

Molecule `COc1ccc(S(N)(=O)=O)cc1C(=O)NCCCN1CCOCC1` returned an inhibition in experiment [1] of 45.5%.

`CC[C@H](C)COc1ccc(S(N)(=O)=O)cc1C(=O)NC[C@@H]1CCCN1CC` registered an inhibition in experiment [1] of 42.4%.

As a reminder, the inhibition is the share of the control response that was lost under treatment.
